Source: ChEMBL document CHEMBL3352717, “Identification of the first inhibitor of the GBP1:PIM1 interaction. Implications for the development of a new class of anticancer agents against paclitaxel resistant cancer cells” (J Med Chem, 2014)
Active and inactive are the calls of the source. The rule behind the calls is not given here.

What was measured:
[1] = molecular target: T1, Interferon-induced guanylate-binding protein 1/Serine/threonine-protein kinase pim-1 (Homo sapiens) (UniProt P11309+P32455); assay: Inhibition of GBP1 (unknown origin)-PIM1 (unknown origin) interaction at 100 nM by SPR analysis; type: protein assay
Outline: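 Recombinant PIM1 amine-coupled (50 μg/mL in acetate pH 5.5, ~2000 RU) on an EDC/S-NHS-activated GLM chip; blank acetate-treated channel as reference. Compound co-injected with GBP1 280 nM in TBST, 30 μL/min for 120 s, 15 min dissociation. Carbonic anhydrase 280 nM was the negative control. % inhibition = RU with compound over RU with GBP1 alone; runs done at least three times.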

[2] = molecular target: T1, Interferon-induced guanylate-binding protein 1/Serine/threonine-protein kinase pim-1 (Homo sapiens); assay: Inhibition of GBP1 (unknown origin)-PIM1 (unknown origin) interaction by SPR analysis; type: protein assay
Outline: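 Recombinant PIM1 (50 μg/mL in acetate buffer pH 5.5) amine-coupled to GLM chip via EDC/S-NHS (~2000 RU); compound (0.1, 1, 10, 100 nM) co-injected with GBP1 280 nM in TBST, 30 μL/min, 120 s, 15 min dissociation; DMSO 0.2% v/v. CA 280 nM negative control. % inhibition = RU with compound over GBP1-alone maximum; runs at least three times.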

[3] = molecular target: T1, Interferon-induced guanylate-binding protein 1/Serine/threonine-protein kinase pim-1 (Homo sapiens); assay: Inhibition of GBP1-PIM1 interaction in human SKOV3 cells at 100 nM after 3 hrs by co-immunoprecepitation method; type: cell-based; conditions: SK-OV-3
Outline: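 SKOV3 cells treated 3 h with compound; cells scraped, lysed, PIM1 immunoprecipitated (anti-IgG negative control); co-precipitated GBP1 detected by Western blot with anti-GBP1 (67 kD band, antibodies 1:200 in 5% milk–TBST). Bands quantified by densitometry; DMSO vehicle control.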

T1 sequence (P11309 whole entry, looked up): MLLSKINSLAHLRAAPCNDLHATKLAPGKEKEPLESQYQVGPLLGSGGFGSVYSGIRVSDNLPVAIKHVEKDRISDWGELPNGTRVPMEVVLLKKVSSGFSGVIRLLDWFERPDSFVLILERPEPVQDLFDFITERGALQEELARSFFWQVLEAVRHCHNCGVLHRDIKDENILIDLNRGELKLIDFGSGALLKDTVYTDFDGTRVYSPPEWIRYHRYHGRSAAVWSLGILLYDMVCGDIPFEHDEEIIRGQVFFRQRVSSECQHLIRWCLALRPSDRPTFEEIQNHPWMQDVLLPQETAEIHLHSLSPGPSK
T1 sequence (P32455 whole entry, looked up): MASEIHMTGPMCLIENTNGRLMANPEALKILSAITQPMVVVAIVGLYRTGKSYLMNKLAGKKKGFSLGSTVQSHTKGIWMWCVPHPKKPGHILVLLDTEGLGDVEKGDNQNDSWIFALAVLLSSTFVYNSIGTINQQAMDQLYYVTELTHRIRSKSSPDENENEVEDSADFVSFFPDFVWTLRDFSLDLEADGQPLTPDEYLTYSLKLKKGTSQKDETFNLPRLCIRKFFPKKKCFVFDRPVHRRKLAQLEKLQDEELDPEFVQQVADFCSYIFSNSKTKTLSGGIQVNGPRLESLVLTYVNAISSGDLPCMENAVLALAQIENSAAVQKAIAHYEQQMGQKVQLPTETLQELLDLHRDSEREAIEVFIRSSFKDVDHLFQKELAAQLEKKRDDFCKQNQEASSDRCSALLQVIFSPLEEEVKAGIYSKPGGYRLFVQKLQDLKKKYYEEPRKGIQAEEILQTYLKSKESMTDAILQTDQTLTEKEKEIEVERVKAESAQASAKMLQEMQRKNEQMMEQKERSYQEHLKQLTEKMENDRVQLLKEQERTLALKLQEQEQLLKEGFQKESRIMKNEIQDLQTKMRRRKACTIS

SMILES	inhibition [1]	inhibition [2]	inhibition [3]
COc1ccc2c(c1)N(CCO)C1=C(C(=O)OC1)C2c1ccccc1 (configuration not stated)	65%	Dose-dependent effect	Active
O=C1OCC2=C1C(c1ccc(Cl)c(Cl)c1)c1cc3c(cc1N2CCO)CCC3 (configuration not stated)	inactive	–	–
COc1cc(C2C3=C(COC3=O)N(CCO)c3cc4c(cc32)OCO4)cc(OC)c1O (configuration not stated)	inactive	–	–
COc1cccc(C2C3=C(COC3=O)N(CCO)c3cc4c(cc32)OCCO4)c1 (configuration not stated)	inactive	–	–
O=C1OCC2=C1C(c1cccc(Br)c1)c1cc3c(cc1N2CCO)CCC3 (configuration not stated)	inactive	–	–
COc1cc(C2C3=C(COC3=O)N(CCO)c3cc4c(cc32)OCCO4)cc(OC)c1O (configuration not stated)	inactive	–	–
CCc1ccc2c(c1)N(CCO)C1=C(C(=O)OC1)C2c1cccc(Br)c1 (configuration not stated)	inactive	–	–
O=C1OCC2=C1C(c1ccccc1)c1cc3c(cc1N2CCO)OCO3 (configuration not stated)	inactive	–	–
COc1cc(C2C3=C(COC3=O)N(CCO)c3cc4c(cc32)OCO4)cc(OC)c1OC (configuration not stated)	inactive	–	–
CCc1ccc2c(c1)N(CCO)C1=C(C(=O)OC1)C2c1cccc(Cl)c1 (configuration not stated)	10%	–	–
O=C1OCC2=C1C(c1ccccc1)c1cc3c(cc1N2CCO)CCC3 (configuration not stated)	inactive	–	–
O=C1OCC2=C1C(c1cccc(Br)c1)c1cc3c(cc1N2CCO)OCCO3 (configuration not stated)	inactive	–	–
COc1cc(C2C3=C(COC3=O)N(CCO)c3cc4c(cc32)OCCO4)cc(OC)c1OC (configuration not stated)	inactive	–	–
CCc1ccc2c(c1)N(CCO)C1=C(C(=O)OC1)C2c1ccccc1 (configuration not stated)	inactive	–	–
COc1ccc(C2C3=C(COC3=O)N(CCO)c3cc4c(cc32)OCCO4)cc1 (configuration not stated)	inactive	–	–
O=C1OCC2=C1C(c1ccc(Cl)c(Cl)c1)c1cc3c(cc1N2CCO)OCCO3 (configuration not stated)	inactive	–	–
CCc1ccc2c(c1)N(CCO)C1=C(C(=O)OC1)C2c1ccc(Cl)c(Cl)c1 (configuration not stated)	inactive	–	–
COc1cc(C2C3=C(COC3=O)N(CCO)c3cc4c(cc32)CCC4)cc(OC)c1OC (configuration not stated)	inactive	–	–
O=C1OCC2=C1C(c1cccc(Cl)c1)c1cc3c(cc1N2CCO)OCO3 (configuration not stated)	inactive	–	–
O=C1OCC2=C1C(c1cccc(Cl)c1)c1cc3c(cc1N2CCO)CCC3 (configuration not stated)	inactive	–	–
COc1cc(C2C3=C(COC3=O)N(CCO)c3cc4c(cc32)CCC4)cc(OC)c1O (configuration not stated)	inactive	–	–
O=C1OCC2=C1C(c1cccc(Cl)c1)c1cc3c(cc1N2CCO)OCCO3 (configuration not stated)	inactive	–	–
O=C1OCC2=C1C(c1ccccc1)c1cc3c(cc1N2CCO)OCCO3 (configuration not stated)	inactive	–	–

The next lines start with results.

inhibition [1]	SMILES	inhibition [2]	inhibition [3]
10%	COc1ccc2c(c1)N(CCO)C1=C(C(=O)OC1)C2c1cccc(Br)c1 (configuration not stated)	–	–
inactive	COc1cc2c(cc1OC)N(CCO)C1=C(C(=O)OC1)C2c1ccc(Cl)c(Cl)c1 (configuration not stated)	–	–
10%	COc1ccc(C2C3=C(COC3=O)N(CCO)c3cc(OC)c(OC)cc32)cc1OC (configuration not stated)	–	–
inactive	COc1ccc(C2C3=C(COC3=O)N(CCO)c3cc4c(cc32)OCO4)cc1OC (configuration not stated)	–	–
inactive	COc1ccc(C2C3=C(COC3=O)N(CCO)c3cc4c(cc32)OCO4)cc1 (configuration not stated)	–	–
inactive	COc1ccc(C2C3=C(COC3=O)N(CCO)c3cc4c(cc32)CCC4)cc1 (configuration not stated)	–	–
inactive	COc1ccc(C2C3=C(COC3=O)N(CCO)c3cc4c(cc32)OCCO4)cc1OC (configuration not stated)	–	–
10%	COc1cccc(C2C3=C(COC3=O)N(CCO)c3cc(OC)ccc32)c1 (configuration not stated)	–	–
inactive	COc1cccc(C2C3=C(COC3=O)N(CCO)c3cc4c(cc32)OCO4)c1 (configuration not stated)	–	–
inactive	COc1ccc(C2C3=C(COC3=O)N(CCO)c3cc4c(cc32)CCC4)cc1OC (configuration not stated)	–	–
inactive	COc1ccc(C2C3=C(COC3=O)N(CCO)c3cc(OC)c(OC)cc32)cc1 (configuration not stated)	–	–
10%	COc1cc2c(cc1OC)N(CCO)C1=C(C(=O)OC1)C2c1cccc(Cl)c1 (configuration not stated)	–	–
10%	COc1ccc(C2C3=C(COC3=O)N(CCO)c3cc(OC)ccc32)cc1 (configuration not stated)	–	–
10%	COc1ccc2c(c1)N(CCO)C1=C(C(=O)OC1)C2c1cc(OC)c(OC)c(OC)c1 (configuration not stated)	–	inactive
10%	COc1cc2c(cc1OC)N(CCO)C1=C(C(=O)OC1)C2c1cccc(Br)c1 (configuration not stated)	–	–
inactive	COc1cc2c(cc1OC)N(CCO)C1=C(C(=O)OC1)C2c1ccccc1 (configuration not stated)	–	–
inactive	COc1cccc(C2C3=C(COC3=O)N(CCO)c3cc4c(cc32)CCC4)c1 (configuration not stated)	–	–
10%	COc1cccc(C2C3=C(COC3=O)N(CCO)c3cc(OC)c(OC)cc32)c1 (configuration not stated)	–	–
inactive	CCc1ccc2c(c1)N(CCO)C1=C(C(=O)OC1)C2c1cc(OC)c(OC)c(OC)c1 (configuration not stated)	–	–
10%	COc1cc2c(cc1OC)N(CCO)C1=C(C(=O)OC1)C2c1cc(OC)c(OC)c(OC)c1 (configuration not stated)	–	–
inactive	COc1ccc2c(c1)N(CCO)C1=C(C(=O)OC1)C2c1ccc(OC)c(OC)c1 (configuration not stated)	–	–
